According to ChEMBL document CHEMBL1134010, “Syntheses and antifungal activities of novel 3-amido bearing pseudomycin analogues” (Bioorg Med Chem Lett, 2001):
Values after ≈ are worked out from the molar mass of the structure shown. Positions of bridges follow the written chain, without caps; N, C: chain ends. Non-standard residues stand in square brackets, D forms with d. Residues, ends and D or L forms follow the SMILES beside them. Groups on a side chain read outwards from the residue. *: point of attachment. Tetradecanoyl(3R-OH) = CCCCCCCCCCC[C@@H](O)CC(=O)*; Asp(3S-OH) = N[C@H](C(=O)O)[C@H](O)C(=O)O; Thr(4-Cl) = N[C@H](C(=O)O)[C@H](O)CCl; aThr = C[C@H](O)[C@H](N)C(=O)O; dDab = NCC[C@@H](N)C(=O)O; Dab = NCC[C@H](N)C(=O)O; Dhb = C/C=C(\N)C(=O)O; X1 = CCN(CC)CCN*

Legend:
Aspergillus fumigatus = assay: In vitro minimum inhibitory concentration (MIC) against Aspergillus fumigatus.; format: functional
Procedure, shortened: (§1)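 Tested against Candida albicans, Cryptococcus neoformans and Aspergillus fumigatus, with PSB as positive control. MIC is taken as the lowest drug concentration giving 90–100% inhibition of visible growth relative to drug-free controls.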

Cryptococcus neoformans = assay: In vitro minimum inhibitory concentration (MIC) against Cryptococcus neoformans.; format: functional; procedure, shortened: as §1
Candida albicans [1] = assay: In vivo efficacy against murine Candidiasis dosed four times by intraperitoneal administration post-infection using Reed and Muench method.; format: functional; settings: ip
Procedure, shortened: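 Systemic candidiasis in mice, with PSB and amphotericin B as positive controls. Analogues were given at 20, 10 and 5 mg/kg, four doses at 0, 4, 24 and 48 post-infection. ED50 is the dose giving 50% survival relative to untreated infected animals, calculated by the Reed and Muench method.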

Candida albicans [2] = assay: In vitro minimum inhibitory concentration (MIC) against Candida albicans.; format: functional; procedure, shortened: as §1
Mus musculus [3] = assay: Toxicity at a dose of 125 mg/kg in mice; Death; settings: in vivo
Mus musculus [4] = assay: Toxicity at a dose of 100 mg/kg in mice; Death; settings: in vivo

| Structure (SMILES) | MIC (Aspergillus fumigatus) [µg/mL] | MIC (Cryptococcus neoformans) [µg/mL] | ED50 (Candida albicans [1]) [mg/kg] | MIC (Candida albicans [2]) [µg/mL] | Toxicity (Mus musculus [3]) | Toxicity (Mus musculus [4]) |
| --- | --- | --- | --- | --- | --- | --- |
| C/C=C1\NC(=O)[C@H]([C@H](C)O)NC(=O)[C@H](CCN)NC(=O)[C@H](CCCCN)NC(=O)[C@H](CC(=O)NCCCCCCCC)NC(=O)[C@@H](CCN)NC(=O)[C@@H](NC(=O)C[C@H](O)CCCCCCCCCCC)COC(=O)[C@H]([C@H](O)CCl)NC(=O)[C@H]([C@H](O)C(=O)O)NC1=O | > 20 | 0.625 (≈ 0.474 µM) | > 20 | 20 (≈ 15.2 µM) |  |  |
| C/C=C1\NC(=O)[C@H]([C@H](C)O)NC(=O)[C@H](CCN)NC(=O)[C@H](CCCCN)NC(=O)[C@H](CC(=O)NCCN(CC)CC)NC(=O)[C@@H](CCN)NC(=O)[C@@H](NC(=O)C[C@H](O)CCCCCCCCCCC)COC(=O)[C@H]([C@H](O)CCl)NC(=O)[C@H]([C@H](O)C(=O)O)NC1=O ({Tetradecanoyl(3R-OH)}-S[dDab]D(X1)K[Dab][aThr][Dhb][Asp(3S-OH)][Thr(4-Cl)]; ester 1-C) | 10 (≈ 7.66 µM) | < 0.01 | 4.9 | 10 (≈ 7.66 µM) |  |  |
| C/C=C1\NC(=O)[C@H]([C@H](C)O)NC(=O)[C@H](CCN)NC(=O)[C@H](CCCCN)NC(=O)[C@H](CC(=O)N(C)CCN(C)C)NC(=O)[C@@H](CCN)NC(=O)[C@@H](NC(=O)C[C@H](O)CCCCCCCCCCC)COC(=O)[C@H]([C@H](O)CCl)NC(=O)[C@H]([C@H](O)C(=O)O)NC1=O | 20 (≈ 15.5 µM) | < 0.01 | 4 | 5 (≈ 3.87 µM) |  |  |
| C/C=C1\NC(=O)[C@H]([C@H](C)O)NC(=O)[C@H](CCN)NC(=O)[C@H](CCCCN)NC(=O)[C@H](CC(=O)NCCCCN(C)C)NC(=O)[C@@H](CCN)NC(=O)[C@@H](NC(=O)C[C@H](O)CCCCCCCCCCC)COC(=O)[C@H]([C@H](O)CCl)NC(=O)[C@H]([C@H](O)C(=O)O)NC1=O | 5 (≈ 3.83 µM) | < 0.01 | < 5 | 20 (≈ 15.3 µM) |  |  |
| C/C=C1\NC(=O)[C@H]([C@H](C)O)NC(=O)[C@H](CCN)NC(=O)[C@H](CCCCN)NC(=O)[C@H](CC(=O)NCCC(C)C)NC(=O)[C@@H](CCN)NC(=O)[C@@H](NC(=O)C[C@H](O)CCCCCCCCCCC)COC(=O)[C@H]([C@H](O)CCl)NC(=O)[C@H]([C@H](O)C(=O)O)NC1=O | > 20 | < 0.01 | 10.9 | 0.312 (≈ 0.244 µM) |  |  |
| C/C=C1\NC(=O)[C@H]([C@H](C)O)NC(=O)[C@H](CCN)NC(=O)[C@H](CCCCN)NC(=O)[C@H](CC(=O)NCCCCCC)NC(=O)[C@@H](CCN)NC(=O)[C@@H](NC(=O)C[C@H](O)CCCCCCCCCCC)COC(=O)[C@H]([C@H](O)CCl)NC(=O)[C@H]([C@H](O)C(=O)O)NC1=O | > 20 | 0.156 (≈ 0.121 µM) | > 12 | 5 (≈ 3.87 µM) |  |  |
| C/C=C1\NC(=O)[C@H]([C@H](C)O)NC(=O)[C@H](CCN)NC(=O)[C@H](CCCCN)NC(=O)[C@H](CC(=O)NC)NC(=O)[C@@H](CCN)NC(=O)[C@@H](NC(=O)C[C@H](O)CCCCCCCCCCC)COC(=O)[C@H]([C@H](O)CCl)NC(=O)[C@H]([C@H](O)C(=O)O)NC1=O | > 20 | 0.312 (≈ 0.256 µM) | 7.4 | 5 (≈ 4.1 µM) |  |  |
| C/C=C1\NC(=O)[C@H]([C@@H](C)O)NC(=O)[C@H](CCN)NC(=O)[C@H](CCCCN)NC(=O)[C@H](CC(=O)N[C@@H](CCCCN)C(=O)OC)NC(=O)[C@@H](CCN)NC(=O)[C@@H](NC(=O)C[C@H](O)CCCCCCCCCCC)COC(=O)[C@H]([C@H](O)CCl)NC(=O)[C@H]([C@H](O)C(=O)O)NC1=O | > 20 | < 0.01 | < 5 | 1.25 (≈ 0.926 µM) | Death | Death |
| C/C=C1\NC(=O)[C@H]([C@H](C)O)NC(=O)[C@H](CCN)NC(=O)[C@H](CCCCN)NC(=O)[C@H](CC(=O)NCCCCCCN(C)C)NC(=O)[C@@H](CCN)NC(=O)[C@@H](NC(=O)C[C@H](O)CCCCCCCCCCC)COC(=O)[C@H]([C@H](O)CCl)NC(=O)[C@H]([C@H](O)C(=O)O)NC1=O | 20 (≈ 15 µM) | < 0.01 | < 5 | 5 (≈ 3.75 µM) |  |  |
| C/C=C1\NC(=O)[C@H]([C@@H](C)O)NC(=O)[C@H](CCN)NC(=O)[C@H](CCCCN)NC(=O)[C@H](CC(=O)N[C@@H](Cc2c[nH]cn2)C(=O)OC)NC(=O)[C@@H](CCN)NC(=O)[C@@H](NC(=O)C[C@H](O)CCCCCCCCCCC)COC(=O)[C@H]([C@H](O)CCl)NC(=O)[C@H]([C@H](O)C(=O)O)NC1=O | 20 (≈ 14.7 µM) | < 0.01 | < 5 | 0.312 (≈ 0.23 µM) |  |  |
| C/C=C1\NC(=O)[C@H]([C@H](C)O)NC(=O)[C@H](CCN)NC(=O)[C@H](CCCCN)NC(=O)[C@H](CC(=O)NCCCCCCCN(C)C)NC(=O)[C@@H](CCN)NC(=O)[C@@H](NC(=O)C[C@H](O)CCCCCCCCCCC)COC(=O)[C@H]([C@H](O)CCl)NC(=O)[C@H]([C@H](O)C(=O)O)NC1=O | > 20 | < 0.01 | < 4 | 10 (≈ 7.42 µM) |  |  |
| C/C=C1\NC(=O)[C@H]([C@H](C)O)NC(=O)[C@H](CCN)NC(=O)[C@H](CCCCN)NC(=O)[C@H](CC(=O)NCCCCC)NC(=O)[C@@H](CCN)NC(=O)[C@@H](NC(=O)C[C@H](O)CCCCCCCCCCC)COC(=O)[C@H]([C@H](O)CCl)NC(=O)[C@H]([C@H](O)C(=O)O)NC1=O | > 20 | < 0.01 | 8.5 | 0.312 (≈ 0.244 µM) |  |  |
| C/C=C1\NC(=O)[C@H]([C@H](C)O)NC(=O)[C@H](CCN)NC(=O)[C@H](CCCCN)NC(=O)[C@H](CC(=O)NCCCCCCCCC)NC(=O)[C@@H](CCN)NC(=O)[C@@H](NC(=O)C[C@H](O)CCCCCCCCCCC)COC(=O)[C@H]([C@H](O)CCl)NC(=O)[C@H]([C@H](O)C(=O)O)NC1=O | > 20 | 5 (≈ 3.75 µM) | > 20 | 20 (≈ 15 µM) |  |  |
| C/C=C1\NC(=O)[C@H]([C@H](C)O)NC(=O)[C@H](CCN)NC(=O)[C@H](CCCCN)NC(=O)[C@H](CC(=O)NCCCC)NC(=O)[C@@H](CCN)NC(=O)[C@@H](NC(=O)C[C@H](O)CCCCCCCCCCC)COC(=O)[C@H]([C@H](O)CCl)NC(=O)[C@H]([C@H](O)C(=O)O)NC1=O | 20 (≈ 15.8 µM) | < 0.01 | 5.9 | 5 (≈ 3.96 µM) |  |  |
| C/C=C1\NC(=O)[C@H]([C@H](C)O)NC(=O)[C@H](CCN)NC(=O)[C@H](CCCCN)NC(=O)[C@H](CC(=O)NCC)NC(=O)[C@@H](CCN)NC(=O)[C@@H](NC(=O)C[C@H](O)CCCCCCCCCCC)COC(=O)[C@H]([C@H](O)CCl)NC(=O)[C@H]([C@H](O)C(=O)O)NC1=O | 20 (≈ 16.2 µM) | 0.156 (≈ 0.126 µM) |  | 0.625 (≈ 0.506 µM) |  |  |
| C/C=C1\NC(=O)[C@H]([C@H](C)O)NC(=O)[C@H](CCN)NC(=O)[C@H](CCCCN)NC(=O)[C@H](CC(=O)N(C)C)NC(=O)[C@@H](CCN)NC(=O)[C@@H](NC(=O)C[C@H](O)CCCCCCCCCCC)COC(=O)[C@H]([C@H](O)CCl)NC(=O)[C@H]([C@H](O)C(=O)O)NC1=O | 10 (≈ 8.1 µM) | < 0.01 | < 4.5 | 10 (≈ 8.1 µM) |  |  |
| C/C=C1\NC(=O)[C@H]([C@H](C)O)NC(=O)[C@H](CCN)NC(=O)[C@H](CCCCN)NC(=O)[C@H](CC(=O)NCCCN(C)C)NC(=O)[C@@H](CCN)NC(=O)[C@@H](NC(=O)C[C@H](O)CCCCCCCCCCC)COC(=O)[C@H]([C@H](O)CCl)NC(=O)[C@H]([C@H](O)C(=O)O)NC1=O | 10 (≈ 7.74 µM) | < 0.01 | < 5 | 10 (≈ 7.74 µM) |  |  |
| C/C=C1\NC(=O)[C@H]([C@H](C)O)NC(=O)[C@H](CCN)NC(=O)[C@H](CCCCN)NC(=O)[C@H](CC(=O)NCC(=O)OC)NC(=O)[C@@H](CCN)NC(=O)[C@@H](NC(=O)C[C@H](O)CCCCCCCCCCC)COC(=O)[C@H]([C@H](O)CCl)NC(=O)[C@H]([C@H](O)C(=O)O)NC1=O ({Tetradecanoyl(3R-OH)}-S[dDab]D([Gly-OMe])K[Dab][aThr][Dhb][Asp(3S-OH)][Thr(4-Cl)]; ester 1-C) | 20 (≈ 15.6 µM) | 0.01 (≈ 0.00782 µM) | < 5 | 1 (≈ 0.782 µM) |  |  |
| C/C=C1\NC(=O)[C@H]([C@@H](C)O)NC(=O)[C@H](CCN)NC(=O)[C@H](CCCCN)NC(=O)[C@H](CC(=O)N[C@@H](CCCN=C(N)N)C(=O)OC)NC(=O)[C@@H](CCN)NC(=O)[C@@H](NC(=O)C[C@H](O)CCCCCCCCCCC)COC(=O)[C@H]([C@H](O)CCl)NC(=O)[C@H]([C@H](O)C(=O)O)NC1=O | > 20 | 0.01 (≈ 0.00726 µM) | < 5 | 5 (≈ 3.63 µM) |  |  |
| C/C=C1\NC(=O)[C@H]([C@H](C)O)NC(=O)[C@H](CCN)NC(=O)[C@H](CCCCN)NC(=O)[C@H](CC(=O)NCCCCCCCCCC)NC(=O)[C@@H](CCN)NC(=O)[C@@H](NC(=O)C[C@H](O)CCCCCCCCCCC)COC(=O)[C@H]([C@H](O)CCl)NC(=O)[C@H]([C@H](O)C(=O)O)NC1=O | > 20 | 1.25 (≈ 0.928 µM) | > 20 | > 20 |  |  |
| C/C=C1\NC(=O)[C@H]([C@@H](C)O)NC(=O)[C@H](CCN)NC(=O)[C@H](CCCCN)NC(=O)[C@H](CC(=O)N[C@@H](Cc2ccccc2)C(=O)OC)NC(=O)[C@@H](CCN)NC(=O)[C@@H](NC(=O)C[C@H](O)CCCCCCCCCCC)COC(=O)[C@H]([C@H](O)CCl)NC(=O)[C@H]([C@H](O)C(=O)O)NC1=O | > 20 | 1.25 (≈ 0.913 µM) | > 15 | 1.25 (≈ 0.913 µM) |  |  |
